Results taken from ChEMBL document CHEMBL1275598, “In vitro activity of ceftaroline against community-associated methicillin-resistant, vancomycin-intermediate, vancomycin-resistant, and daptomycin-nonsusceptible Staphylococcus aureus isolates” (2010).

Key:
Staphylococcus aureus [1] = assay: Antimicrobial activity against vancomycin resistant Staphylococcus aureus VRS-6 expressing SCCmec type 2 element by microdilution method in presence of 50 mg/L calcium; assay type: functional
In short: (§1)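 Broth microdilution per CLSI in cation-adjusted Mueller-Hinton broth supplemented with calcium to 50 mg/liter final. Antibiotic powders were reconstituted per CLSI. The MIC was read visually as the lowest drug concentration with no visible growth. S. aureus ATCC 29213 and E. faecalis ATCC 29212 served as control strains.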

Staphylococcus aureus [2] = assay: Antimicrobial activity against vancomycin resistant Staphylococcus aureus VRS-8 expressing SCCmec element by microdilution method in presence of 50 mg/L calcium
Staphylococcus aureus [3] = assay: Antimicrobial activity against vancomycin resistant Staphylococcus aureus VRS-9 expressing SCCmec type 2 element by microdilution method in presence of 50 mg/L calcium
Staphylococcus aureus [4] = assay: Antimicrobial activity against vancomycin-intermediate Staphylococcus aureus assessed as susceptible isolates by microdilution method in presence of 50 mg/L calcium; assay type: functional
In short: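 Broth microdilution MIC per CLSI in cation-adjusted Mueller-Hinton broth, with calcium added to a final 50 mg/liter for daptomycin testing. MIC is the lowest drug concentration with no visible growth, read by eye. Percent susceptible was assigned from CLSI breakpoints. S. aureus ATCC 29213 and E. faecalis ATCC 29212 served as control strains.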

Staphylococcus aureus [5] = assay: Bactericidal activity against vancomycin-intermediate Staphylococcus aureus assessed as antibiotic concentration that reduced the number of viable cells by =>99.9% by colony count method in presence of 50 mg/L calcium; assay type: functional
In short: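 MBC per CLSI following microdilution in cation-adjusted Mueller-Hinton broth with calcium added to 50 mg/liter final. Defined as the concentration giving ≥99.9% reduction in viable cells, judged from colony counts of the growth control well against Pearson rejection-value tables.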

Staphylococcus aureus [6] = assay: Antimicrobial activity against vancomycin-resistant Staphylococcus aureus by microdilution method in presence of 50 mg/L calcium; assay type: functional; in short: as §1
Staphylococcus aureus [7] = assay: Antimicrobial activity against vancomycin intermediate Staphylococcus aureus NRS-27 expressing SCCmec type 2 element by microdilution method in presence of 50 mg/L calcium; assay type: functional
In short: (§2)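 Daptomycin MIC by CLSI broth microdilution in cation-adjusted Mueller-Hinton broth, supplemented with calcium to a final 50 mg/liter. Read visually as the lowest concentration with no visible growth. ATCC 29213 and E. faecalis ATCC 29212 served as controls. CA-MRSA and DNSSA isolates came from patients at the study hospital; VISA isolates came from NARSA.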

Staphylococcus aureus [8] = assay: Antimicrobial activity against vancomycin intermediate Staphylococcus aureus NRS-68 expressing SCCmec type 2 element by microdilution method in presence of 50 mg/L calcium; assay type: functional; in short: as §2
Staphylococcus aureus [9] = assay: Antimicrobial activity against vancomycin intermediate Staphylococcus aureus NRS-73 expressing SCCmec type 4d element by microdilution method in presence of 50 mg/L calcium; assay type: functional; in short: as §2
Staphylococcus aureus [10] = assay: Antimicrobial activity against vancomycin intermediate Staphylococcus aureus NRS-126 expressing SCCmec type 2 element by microdilution method in presence of 50 mg/L calcium; assay type: functional; in short: as §2
Staphylococcus aureus [11] = assay: Antimicrobial activity against vancomycin intermediate Staphylococcus aureus NRS-402 expressing SCCmec type 2 element by microdilution method in presence of 50 mg/L calcium; assay type: functional; in short: as §2
Staphylococcus aureus [12] = assay: Antimicrobial activity against vancomycin intermediate Staphylococcus aureus NRS-404 expressing SCCmec type 2 element by microdilution method in presence of 50 mg/L calcium; assay type: functional; in short: as §2

## CCCCCCCCCC(=O)N[C@@H](Cc1c[nH]c2ccccc12)C(=O)N[C@H](CC(N)=O)C(=O)N[C@@H](CC(=O)O)C(=O)N[C@@H]1C(=O)NCC(=O)N[C@@H](CCCN)C(=O)N[C@@H](CC(=O)O)C(=O)N[C@H](C)C(=O)N[C@@H](CC(=O)O)C(=O)NCC(=O)N[C@H](CO)C(=O)N[C@@H]([C@H](C)CC(=O)O)C(=O)N[C@@H](CC(=O)c2ccccc2N)C(=O)O[C@@H]1C
Staphylococcus aureus [1]
  MIC: 1 µg/mL
Staphylococcus aureus [2]
  MIC: 0.5 µg/mL
Staphylococcus aureus [3]
  MIC: 0.5 µg/mL
Staphylococcus aureus [4]
  Activity: 35%
Staphylococcus aureus [5]
  MBC50: 2 µg/mL
  MBC90: 4 µg/mL
Staphylococcus aureus [5]; Staphylococcus aureus
  MBC: 0.5 µg/mL
Staphylococcus aureus [6]
  MIC: 0.5 µg/mL
  MIC50: 0.5 µg/mL
  MIC90: 1 µg/mL
Staphylococcus aureus [7]
  MIC: 1 µg/mL
Staphylococcus aureus [8]
  MIC: 1 µg/mL
Staphylococcus aureus [9]
  MIC: 2 µg/mL
Staphylococcus aureus [10]
  MIC: 2 µg/mL
Staphylococcus aureus [11]
  MIC: 8 µg/mL
Staphylococcus aureus [12]
  MIC: 2 µg/mL
